For experiment [1], the system named is Rattus norvegicus. Briefly: Compound was tested in vivo for antiinflammatory activity against chronic adjuvant arthritic rat by prophylactic inhibition 2 degree paw after peroral administration of 25 mg/kg of dose. To be noted: route oral. It counts as functional.
Experiment [2] relates to Rattus norvegicus. Put plainly: Compound was tested in vivo for antiinflammatory activity against chronic adjuvant arthritic rat by prophylactic inhibition 1 degree paw after peroral administration of 25 mg/kg of dose. Type of experiment: functional. The conditions noted are these: route oral.
Experiment [3] concerns Rattus norvegicus. Put plainly: Compound was tested in vivo for antiinflammatory activity against rats by RPAR(reverse passive Arthus reaction) synovitis method ata dose of 50 mg/kg, po. It counts as functional. The procedure, abridged:
(§1)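 Lewis rats, oral drug or placebo 1 h before iv BSA (2.28 mg in saline), then intraarticular rabbit anti-BSA (0.54 mg) into one knee and saline into the other, under light anesthesia. Second oral dose at 3 h; the total of both doses is the calculated dose. About 17 h after induction, subpatellar tissue with synovium is excised and weighed. Response is antibody-minus-saline knee weight, tested by analysis of variance.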

Experiment [4] deals with T1, Polyunsaturated fatty acid 5-lipoxygenase (Rattus norvegicus) (UniProt P12527).
T1 sequence (whole entry): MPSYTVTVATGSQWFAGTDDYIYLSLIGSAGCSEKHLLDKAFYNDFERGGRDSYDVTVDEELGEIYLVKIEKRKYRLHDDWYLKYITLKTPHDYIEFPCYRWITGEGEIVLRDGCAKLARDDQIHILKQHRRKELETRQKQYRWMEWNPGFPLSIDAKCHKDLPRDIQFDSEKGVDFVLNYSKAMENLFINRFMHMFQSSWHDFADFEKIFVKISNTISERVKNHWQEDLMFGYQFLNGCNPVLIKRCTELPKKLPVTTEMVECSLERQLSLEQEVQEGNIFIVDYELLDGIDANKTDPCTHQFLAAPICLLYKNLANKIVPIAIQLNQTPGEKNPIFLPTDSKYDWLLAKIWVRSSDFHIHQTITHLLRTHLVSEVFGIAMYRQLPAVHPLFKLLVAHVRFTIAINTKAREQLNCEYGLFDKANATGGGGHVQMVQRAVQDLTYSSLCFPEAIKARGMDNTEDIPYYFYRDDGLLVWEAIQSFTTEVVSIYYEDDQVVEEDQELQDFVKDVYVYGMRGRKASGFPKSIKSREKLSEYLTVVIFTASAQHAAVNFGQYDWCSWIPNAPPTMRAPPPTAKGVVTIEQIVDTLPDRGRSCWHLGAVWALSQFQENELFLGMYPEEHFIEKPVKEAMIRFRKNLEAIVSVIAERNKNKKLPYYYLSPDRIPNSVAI
Briefly: In vitro inhibitory activity against Lipoxygenase in rat neutrophils at a dose of 50 uM. The essentials: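 Neutrophils come from the 4 h pleural exudate of male Wistar-Lewis rats given iv BSA plus intrapleural rabbit anti-BSA IgG. Cells are washed, red cells lysed with NH4Cl, and resuspended at about 5×10^6 cells/0.1 mL in Tris pH 7.4 with NaCl and 1 mM CaCl2. Cells are preincubated with compound 4 min at room temperature.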

Experiment [5] has as its target Cyclooxygenase (Rattus norvegicus) (UniProt P35355+Q63921). Briefly: In vitro inhibitory activity against Prostaglandin G/H synthase in rat neutrophils at a dose of 50 uM.
In experiment [6] the test system is Rattus norvegicus. Put plainly: In vivo antiinflammatory activity against rats by RPAR(reverse passive Arthus reaction) synovitis method. Type of experiment: functional. The arrangement: concentration or dose not given beside the values. The procedure, abridged:
as §1

For experiment [7], the species on record is Rattus norvegicus. Put plainly: Compound was tested for antiinflammatory activity by immune response to collagen II antigen in rats, antibody titer was determined by passive hemagglutinination. It counts as functional. The procedure, abridged: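 In rats with bovine type II collagen/incomplete Freund's adjuvant arthritis, the antibody response to collagen II was titred by passive hemagglutination. The delayed-type hypersensitivity component, ear thickness 24 h after intrapinna antigen, was read at day 21.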

For experiment [8], the species on record is Rattus norvegicus. Briefly: Delayed Type hypersensitivity (DTH) is measured by increase in ear thickness 24 hours after antigen injection into pinna. Type of experiment: functional.
The test system of experiment [9] is Rattus norvegicus. Put plainly: Antiinflammatory activity against collagen II arthritis in rats, activity % inhibition in noninjected paw edema. It counts as functional. The arrangement: concentration or dose not given beside the values. The procedure, abridged: (§2)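 Rats immunised with bovine articular-cartilage type II collagen (dissolved in 0.01 M AcOH for 24 h at 4 °C, dialysed against saline) mixed in equal volume with incomplete Freund's adjuvant. Paws were examined weekly for 7 weeks. An animal counted as arthritic at Δ paw volume ≥8.0 (injected paw) or ≥4.0 (noninjected paw). Bone lesions were scored on lateral-projection foot radiographs. 16 rats/group.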

For experiment [10], the system named is Rattus norvegicus. Briefly: Antiinflammatory activity against collagen II arthritis in rats, activity% inhibition in injected paw edema. Type of experiment: functional. On the set-up: concentration or dose not given beside the values. The procedure, abridged:
as §2

The species named for experiment [11] is Rattus norvegicus. Put plainly: Compound was tested for antiinflammatory activity against collagen II arthritis in rats,. Type of experiment: functional. The essentials: as §2
Experiment [12] is filed under the species Rattus norvegicus. Briefly: compound was tested for antiinflammatory activity against collagen II arthritis in rats,. Type of experiment: functional. The essentials: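 Arthritis induced in rats by injection of bovine articular cartilage type II collagen (dissolved in 0.01 M AcOH, dialysed against saline) mixed 1:1 with incomplete Freund's adjuvant. Paw inflammation checked weekly for 7 weeks. Inhibition = [Δpaw vol(collagen) − Δpaw vol(collagen + drug)]/[Δpaw vol(collagen) − Δpaw vol(ICFA control)] × 100. Bone damage scored by lateral-projection radiography; p ≤ 0.05 by Student's t-test.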

The species named for experiment [13] is Rattus norvegicus. Briefly: compound was tested for antiinflammatory activity by immune response to collagen II antigen in rats, antibody titer was determined by passive hemagglutinination. Type of experiment: functional, organism-based. The essentials: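 Rats immunized with bovine type II collagen in incomplete Freund's adjuvant, with drug given alongside. Antibody titer to collagen II measured by passive hemagglutination; p ≤ 0.05 by Student's t-test.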

For experiment [14], the system named is Rattus norvegicus. Briefly: Compound was tested in vivo for antiinflammatory activity against chronic adjuvant arthritic rat by therapeutic inhibition 2 degree paw after peroral administration of 3 mg/kg of dose. The conditions noted are these: po, read-out: Inhibition.
The subject of experiment [15] is Rattus norvegicus. Briefly: Compound was tested in vivo for antiinflammatory activity against chronic adjuvant arthritic rat by therapeutic inhibition 2 degree paw after peroral administration of 5 mg/kg of dose. The conditions noted are these: po, read-out: Inhibition.
Experiment [16] relates to Rattus norvegicus. Briefly: Compound was tested in vivo for antiinflammatory activity against chronic adjuvant arthritic rat by therapeutic inhibition 2 degree paw after peroral administration of 0.3 mg/kg of dose. The conditions noted are these: po, read-out: Inhibition.
Experiment [17] concerns Rattus norvegicus. Put plainly: Compound was tested in vivo for antiinflammatory activity against chronic adjuvant arthritic rat by therapeutic inhibition 2 degree paw after peroral administration of 1 mg/kg of dose. Type of experiment: functional. To be noted: route oral.
The test system of experiment [18] is Rattus norvegicus. Briefly: Compound was tested in vivo for antiinflammatory activity against chronic adjuvant arthritic rat by prophylactic inhibition 2 degree paw after peroral administration of 1 mg/kg of dose. The conditions noted are these: po, read-out: Inhibition.
Experiment [19] relates to Rattus norvegicus. Put plainly: compound was tested in vivo for antiinflammatory activity against rats by RPAR(reverse passive Arthus reaction) synovitis method.
Experiment [20] is filed under the species Rattus norvegicus. Put plainly: animal or person. To be noted: po, read-out: Inhibition.
Experiment [21] concerns Rattus norvegicus. Put plainly: Tested in vivo for antiinflammatory activity against chronic adjuvant arthritic rat by prophylactic inhibition 2 degree paw after peroral administration of 9 mg/kg of dose. The conditions noted are these: route oral. It counts as functional. The essentials: (§3)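 Prophylactic regimen, rats. Adjuvant is heat-killed Mycobacterium tuberculosis ground to a fine powder in paraffin oil (6 mg/mL); 0.1 mL is injected into the left hind paw. Oral drug is given 1 h before adjuvant challenge, then for 21 consecutive days; controls receive methyl cellulose. Left (1°) and right (2°) hind paw volumes are measured by plethysmograph.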

Experiment [22] has as its system Rattus norvegicus. Put plainly: Tested in vivo for antiinflammatory activity against chronic adjuvant arthritic rat by prophylactic inhibition 1 degree paw after peroral administration of 9 mg/kg of dose. It counts as functional. The conditions noted are these: route oral. The essentials:
as §3

Experiment [23] relates to Rattus norvegicus. Briefly: Compound was tested in vivo against chronic adjuvant arthritic rat by prophylactic inhibition 2 degree paw. Relative potency with respect to (8-Benzyl-5-hydroxy-1,3-dimethyl-6-propyl-1H,8H-1,3,4b,8,9-pentaaza-fluorene-2,4,7-trione). Type of experiment: functional.
The subject of experiment [24] is Rattus norvegicus. Put plainly: Compound was tested in vivo for antiinflammatory activity against chronic adjuvant arthritic rat by prophylactic inhibition 1 degree paw after peroral administration of 36 mg/kg of dose. The conditions noted are these: po.
Experiment [25] deals with Rattus norvegicus. Put plainly: Compound was tested in vivo for antiinflammatory activity against chronic adjuvant arthritic rat by prophylactic inhibition 2 degree paw after peroral administration of 18 mg/kg of dose. To be noted: po.
For experiment [26], the system named is Rattus norvegicus. Briefly: Compound was tested in vivo for antiinflammatory activity against chronic adjuvant arthritic rat by prophylactic inhibition 2 degree paw after peroral administration of 36 mg/kg of dose. The conditions noted are these: po.

Eight compounds from ChEMBL document CHEMBL1123282, “Antiinflammatory activity of substituted 6-hydroxypyrimido[2,1-f]purine-2,4,8(1H,3H,9H)-triones. Atypical nonsteroidal antiinflammatory agents” (J Med Chem, 1986) can be followed below.

Where “and” joins values, the source holds several entries; their conditions need not be identical. Identical values can stand only once.

Turning to `CCOC(=O)c1ccc(Cn2c(O)c(CC=C(C)C)c(=O)n3c4c(=O)n(C)c(=O)n(C)c4nc23)cc1`, the inhibition in vivo at 25 mg/kg in experiment [1] turned out to be 10%; in experiment [2] it was 0%.

`CCCc1c(O)n(C(C)c2ccccc2)c2nc3c(c(=O)n(C)c(=O)n3C)n2c1=O` (configuration not stated) showed an inhibition in vivo at 50 mg/kg in [3] of 0%.

For orientation: inhibition means the relative decrease from the control value, in per cent. Usually Inhibition stands for the change of the read-out against control, counted positive when it falls. As for `C#CCc1c(O)n(Cc2ccc(F)cc2)c2nc3c(c(=O)n(C)c(=O)n3C)n2c1=O`, the inhibition in [4] is 8% and 5%; in experiment [5], 3%. The inhibition in vivo at 25 mg/kg in experiment [1] stood at 19%; in [2], 10%. For the same compound, the Inhibition in experiment [6] is on record as 24%.

In turn, `CC(C)(S)[C@@H](N)C(=O)O` [PENICILLAMINE] showed an Antibody titer in experiment [7] of 10.7. Besides, the DTH in [8] amounted to 0.0538 mm. Also, the figures for the Inhibition in experiment [9] and in [10] were 42.6% and 36%, respectively. Besides, the values for the Positive in [11] and in experiment [12] were 31.5% and 31.3%, respectively.

In experiment [13], AURANOFIN displayed an Antibody titer of 12.9 log-2. Besides, in experiment [8], the DTH turned out to be 0.0445 mM. The Positive in experiment [12] was 43.7% and 43.8%.

The ED50 is the dose at which the effect has come halfway, by size or by number of responders. On to `COc1ccc2cc([C@H](C)C(=O)O)ccc2c1` [NAPROXEN], for which the inhibition in vivo at 3 mg/kg in experiment [14] stood at 70%. Further, the inhibition in vivo at 5 mg/kg in experiment [15] stood at 44%. Moreover, in experiment [16], the inhibition in vivo at 0.3 mg/kg worked out at 27%. The figures for the inhibition in vivo at 1 mg/kg in [17] and in [18] were 50% and 14%, respectively. Moreover, it took a dose of 24.4 mg/kg to reach the 50% effect level in [19] (ED50). Further, the inhibition in vivo at 25 mg/kg in experiment [20] came to 58%.

Take `CCCCc1c(O)n(Cc2ccc(F)cc2)c2nc3c(c(=O)n(C)c(=O)n3C)n2c1=O`: the inhibition in vivo at 9 mg/kg came to 59% in [21] and 28% in [22]. The same compound yielded an Inhibition in [6] of 27%. Moreover, the Relative potency in experiment [23] is recorded as 3.8. Moreover, the inhibition in vivo at 36 mg/kg in [24] and in experiment [26] was 74% in each case. In addition, the inhibition in vivo at 18 mg/kg in experiment [25] came out at 70%.

Take `Cc1c(O)n(Cc2ccccc2F)c2nc3c(c(=O)n(C)c(=O)n3C)n2c1=O`: the inhibition in vivo at 50 mg/kg in [3] was found to be 0%.
